Results from different studies.
Target: Serine/threonine-protein kinase PAK 1 (PAK1, Homo sapiens, UniProt Q13153)

For Cc1cnn2ncc(-c3ccnc(N(C)C)n3)c2c1, the remaining binding was 71% (binding; 1 µM).
For O=C(c1ccc(Nc2ncc(Cl)c(-c3cc4ccccc4s3)n2)cc1)N1CCC(N2CCCC2)CC1, the remaining binding was 85% (binding, competition with immobilised ligand; 1 µM).
The remaining binding of c1cnn2ncc(-c3ccnc(N4CCC45COC5)n3)c2c1 is reported as 90% (binding; 1 µM).
With CN(C)C(=O)Cn1cc(-c2nc([C@@](C)(c3ccc(-c4cnc(N)nc4)cc3)C3CC3)no2)cn1 the remaining binding was 100% (cell-free assay, competition with immobilised ligand; 1 µM).
The remaining binding of C[C@@H]1CN(c2ccc3ncc(-c4ccc5[nH]nc(C6CC6)c5c4)n3n2)C[C@H](C)O1 is reported as 98% (binding, competition with immobilised ligand; 0.5 µM).
COc1cnc(Nc2cccc(S(N)(=O)=O)c2)nc1N1CCN(c2ccccc2)CC1 has a remaining binding of 99% (binding, competition with immobilised ligand; 1 µM).
C[C@H](c1ccnc(Nc2nc3ccc(-c4cc(N(C)C)ncn4)cc3[nH]2)c1)N1CCN(C(=O)CC(F)(F)F)CC1 gave a remaining binding of 77% (cell-free assay, competition with immobilised ligand; 0.1 µM).
For N#Cc1ccccc1CSc1nnc2c(n1)[nH]c1ccccc12, the remaining binding was 80% (binding, competition with immobilised ligand; 10 µM).
With Cc1cc(C)c(-n2ccn3nc(-c4cccnc4)cc23)cc1NC(=O)c1cc(C#N)cc(S(F)(F)(F)(F)F)c1 the remaining binding was 82.2% (cell-free assay, competition with immobilised ligand; 0.1 µM).
For COc1ncc2cc3ccccc3nc2c1C#N, the remaining binding was 97% (cell-free assay, competition with immobilised ligand; 5 µM).
For CO[C@@H](C)c1c(Nc2ccc([C@H](N(C)C(=O)C3CCS(=O)(=O)CC3)C(F)(F)F)cc2)cnc2cc(Cl)nn12, the remaining binding was 74% (cell-free assay, competition with immobilised ligand; 1 µM).
O=C(Nc1c[nH]nc1C(=O)NC1CCNCC1)c1cc(F)cc(F)c1 gave a remaining binding of 100% (binding, competition with immobilised ligand; 1 µM).
The remaining binding of N[C@@H]1CCN(c2nccc(-c3cnn4ncccc34)n2)C1 is reported as 100% (binding; 1 µM).
CN(C)C(=O)Cn1cc(-c2nc(C3(c4ccc(-c5cnc(N)nc5)cc4)CC3)no2)cn1 has a remaining binding of 100% (cell-free assay, competition with immobilised ligand; 1 µM).
CN(C)c1nccc(-c2cnc3ncccn23)n1 gave a remaining binding of 91% (binding; 1 µM).
Cc1cnc(Nc2ccc(C(=O)N3CCC(N4CCCC4)CC3)cc2)nc1-c1cc2ccccc2s1 gave a remaining binding of 98% (binding, competition with immobilised ligand; 1 µM).
